Results taken from ChEMBL document CHEMBL3044834, “Novel protoporphyrinogen oxidase inhibitors: 3H-pyrazolo[3,4-d][1,2,3]triazin-4-one derivatives” (J Agric Food Chem, 2008).

Key:
Format in all cases: functional
[1] = test system: Brassica rapa subsp. oleifera; test: Herbicidal activity against Brassica rapa subsp. oleifera assessed as inhibition of fresh weed plant weight at 22.5 g/ha using pre-emergence treatment protocol
Digitaria sanguinalis [2] = test: Herbicidal activity against Digitaria sanguinalis (hairy crabgrass) assessed as inhibition of fresh weed plant weight at 93.75 g/ha using post-emergence treatment protocol
How it was run: (§1)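 Test compounds made up as emulsions by dissolving in 100 µL N,N-dimethylformamide, then adding a little Tween 20 and water. For post-emergence, weed seedlings at one leaf and one stem were sprayed at the same rates as the pre-emergence test. Fresh weight was recorded 15 days after treatment and expressed as percent inhibition versus controls. All treatments were run in triplicate.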

Amaranthus retroflexus [3] = test: Herbicidal activity against Amaranthus retroflexus assessed as inhibition of fresh weed plant weight at 187.5 g/ha using pre-emergence treatment protocol
Amaranthus retroflexus [4] = test: Herbicidal activity against Amaranthus retroflexus assessed as inhibition of fresh weed plant weight at 93.75 g/ha using pre-emergence treatment protocol
Echinochloa crus-galli [5] = test: Herbicidal activity against Echinochloa crus-galli (barnyard grass) assessed as inhibition of fresh weed plant weight at 187.5 g/ha using pre-emergence treatment protocol; how it was run: as §1
Amaranthus retroflexus [6] = test: Herbicidal activity against Amaranthus retroflexus assessed as inhibition of fresh weed plant weight at 375 g/ha using post-emergence treatment protocol; how it was run: as §1
Digitaria sanguinalis [7] = test: Herbicidal activity against Digitaria sanguinalis (hairy crabgrass) assessed as inhibition of fresh weed plant weight at 93.75 g/ha using pre-emergence treatment protocol
Echinochloa crus-galli [8] = test: Herbicidal activity against Echinochloa crus-galli (barnyard grass) assessed as inhibition of fresh weed plant weight at 1500 g/ha using post-emergence treatment protocol; how it was run: as §1
Amaranthus retroflexus [9] = test: Herbicidal activity against Amaranthus retroflexus assessed as inhibition of fresh weed plant weight at 187.5 g/ha using post-emergence treatment protocol; how it was run: as §1
Amaranthus retroflexus [10] = test: Herbicidal activity against Amaranthus retroflexus assessed as inhibition of fresh weed plant weight at 750 g/ha using post-emergence treatment protocol; how it was run: as §1
[11] = test system: Brassica rapa subsp. oleifera; test: Herbicidal activity against Brassica rapa subsp. oleifera assessed as inhibition of fresh weed plant weight at 93.75 g/ha using pre-emergence treatment protocol
Amaranthus retroflexus [12] = test: Herbicidal activity against Amaranthus retroflexus assessed as inhibition of fresh weed plant weight at 45 g/ha using pre-emergence treatment protocol
Digitaria sanguinalis [13] = test: Herbicidal activity against Digitaria sanguinalis (hairy crabgrass) assessed as inhibition of fresh weed plant weight at 375 g/ha using post-emergence treatment protocol; how it was run: as §1
Amaranthus retroflexus [14] = test: Herbicidal activity against Amaranthus retroflexus assessed as inhibition of fresh weed plant weight at 93.75 g/ha using post-emergence treatment protocol; how it was run: as §1
Echinochloa crus-galli [15] = test: Herbicidal activity against Echinochloa crus-galli (barnyard grass) assessed as inhibition of fresh weed plant weight at 187.5 g/ha using post-emergence treatment protocol; how it was run: as §1
Echinochloa crus-galli [16] = test: Herbicidal activity against Echinochloa crus-galli (barnyard grass) assessed as inhibition of fresh weed plant weight at 750 g/ha using pre-emergence treatment protocol
Digitaria sanguinalis [17] = test: Herbicidal activity against Digitaria sanguinalis (hairy crabgrass) assessed as inhibition of fresh weed plant weight at 750 g/ha using post-emergence treatment protocol; how it was run: as §1
Amaranthus retroflexus [18] = test: Herbicidal activity against Amaranthus retroflexus assessed as inhibition of fresh weed plant weight at 750 g/ha using pre-emergence treatment protocol; how it was run: as §1
Digitaria sanguinalis [19] = test: Herbicidal activity against Digitaria sanguinalis (hairy crabgrass) assessed as inhibition of fresh weed plant weight at 1500 g/ha using pre-emergence treatment protocol
Echinochloa crus-galli [20] = test: Herbicidal activity against Echinochloa crus-galli (barnyard grass) assessed as inhibition of fresh weed plant weight at 1500 g/ha using pre-emergence treatment protocol
Echinochloa crus-galli [21] = test: Herbicidal activity against Echinochloa crus-galli (barnyard grass) assessed as inhibition of fresh weed plant weight at 93.75 g/ha using post-emergence treatment protocol; how it was run: as §1
Digitaria sanguinalis [22] = test: Herbicidal activity against Digitaria sanguinalis (hairy crabgrass) assessed as inhibition of fresh weed plant weight at 22.5 g/ha using pre-emergence treatment protocol
[23] = test system: Brassica rapa subsp. oleifera; test: Herbicidal activity against Brassica rapa subsp. oleifera assessed as inhibition of fresh weed plant weight at 1500 g/ha using pre-emergence treatment protocol
[24] = test system: Brassica rapa subsp. oleifera; test: Herbicidal activity against Brassica rapa subsp. oleifera assessed as inhibition of fresh weed plant weight at 93.75 g/ha using post-emergence treatment protocol; how it was run: as §1
Echinochloa crus-galli [25] = test: Herbicidal activity against Echinochloa crus-galli (barnyard grass) assessed as inhibition of fresh weed plant weight at 750 g/ha using post-emergence treatment protocol; how it was run: as §1
[26] = test system: Brassica rapa subsp. oleifera; test: Herbicidal activity against Brassica rapa subsp. oleifera assessed as inhibition of fresh weed plant weight at 375 g/ha using pre-emergence treatment protocol
[27] = test system: Brassica rapa subsp. oleifera; test: Herbicidal activity against Brassica rapa subsp. oleifera assessed as inhibition of fresh weed plant weight at 45 g/ha using pre-emergence treatment protocol
[28] = test system: Brassica rapa subsp. oleifera; test: Herbicidal activity against Brassica rapa subsp. oleifera assessed as inhibition of fresh weed plant weight at 1500 g/ha using post-emergence treatment protocol; how it was run: as §1
Echinochloa crus-galli [29] = test: Herbicidal activity against Echinochloa crus-galli (barnyard grass) assessed as inhibition of fresh weed plant weight at 22.5 g/ha using pre-emergence treatment protocol; how it was run: as §1
Echinochloa crus-galli [30] = test: Herbicidal activity against Echinochloa crus-galli (barnyard grass) assessed as inhibition of fresh weed plant weight at 375 g/ha using post-emergence treatment protocol; how it was run: as §1
[31] = test system: Brassica rapa subsp. oleifera; test: Herbicidal activity against Brassica rapa subsp. oleifera assessed as inhibition of fresh weed plant weight at 750 g/ha using pre-emergence treatment protocol
[32] = test system: Brassica rapa subsp. oleifera; test: Herbicidal activity against Brassica rapa subsp. oleifera assessed as inhibition of fresh weed plant weight at 187.5 g/ha using post-emergence treatment protocol; how it was run: as §1
[33] = test system: Brassica rapa subsp. oleifera; test: Herbicidal activity against Brassica rapa subsp. oleifera assessed as inhibition of fresh weed plant weight at 187.5 g/ha using pre-emergence treatment protocol
[34] = test system: Brassica rapa subsp. oleifera; test: Herbicidal activity against Brassica rapa subsp. oleifera assessed as inhibition of fresh weed plant weight at 375 g/ha using post-emergence treatment protocol; how it was run: as §1
[35] = test system: Brassica rapa subsp. oleifera; test: Herbicidal activity against Brassica rapa subsp. oleifera assessed as inhibition of fresh weed plant weight at 750 g/ha using post-emergence treatment protocol; how it was run: as §1
Digitaria sanguinalis [36] = test: Herbicidal activity against Digitaria sanguinalis (hairy crabgrass) assessed as inhibition of fresh weed plant weight at 45 g/ha using pre-emergence treatment protocol
Amaranthus retroflexus [37] = test: Herbicidal activity against Amaranthus retroflexus assessed as inhibition of fresh weed plant weight at 1500 g/ha using post-emergence treatment protocol; how it was run: as §1
Digitaria sanguinalis [38] = test: Herbicidal activity against Digitaria sanguinalis (hairy crabgrass) assessed as inhibition of fresh weed plant weight at 1500 g/ha using post-emergence treatment protocol; how it was run: as §1
Echinochloa crus-galli [39] = test: Herbicidal activity against Echinochloa crus-galli (barnyard grass) assessed as inhibition of fresh weed plant weight at 45 g/ha using pre-emergence treatment protocol
Amaranthus retroflexus [40] = test: Herbicidal activity against Amaranthus retroflexus assessed as inhibition of fresh weed plant weight at 375 g/ha using pre-emergence treatment protocol
Digitaria sanguinalis [41] = test: Herbicidal activity against Digitaria sanguinalis (hairy crabgrass) assessed as inhibition of fresh weed plant weight at 750 g/ha using pre-emergence treatment protocol
Echinochloa crus-galli [42] = test: Herbicidal activity against Echinochloa crus-galli (barnyard grass) assessed as inhibition of fresh weed plant weight at 375 g/ha using pre-emergence treatment protocol; how it was run: as §1
Amaranthus retroflexus [43] = test: Herbicidal activity against Amaranthus retroflexus assessed as inhibition of fresh weed plant weight at 22.5 g/ha using pre-emergence treatment protocol
Amaranthus retroflexus [44] = test: Herbicidal activity against Amaranthus retroflexus assessed as inhibition of fresh weed plant weight at 1500 g/ha using pre-emergence treatment protocol
Digitaria sanguinalis [45] = test: Herbicidal activity against Digitaria sanguinalis (hairy crabgrass) assessed as inhibition of fresh weed plant weight at 187.5 g/ha using post-emergence treatment protocol; how it was run: as §1
Echinochloa crus-galli [46] = test: Herbicidal activity against Echinochloa crus-galli (barnyard grass) assessed as inhibition of fresh weed plant weight at 93.75 g/ha using pre-emergence treatment protocol
Digitaria sanguinalis [47] = test: Herbicidal activity against Digitaria sanguinalis (hairy crabgrass) assessed as inhibition of fresh weed plant weight at 187.5 g/ha using pre-emergence treatment protocol
Digitaria sanguinalis [48] = test: Herbicidal activity against Digitaria sanguinalis (hairy crabgrass) assessed as inhibition of fresh weed plant weight at 375 g/ha using pre-emergence treatment protocol

C=CCN1C(=O)COc2cc(F)c(-n3nnc4c(cnn4CC=C)c3=O)cc21
inhibition at 22.5 g/ha [1]: 12.7%
inhibition at 93.75 g/ha (Digitaria sanguinalis [2]): 0%
inhibition at 187.5 g/ha (Amaranthus retroflexus [3]): 100%
inhibition at 93.75 g/ha (Amaranthus retroflexus [4]): 100%
inhibition at 187.5 g/ha (Echinochloa crus-galli [5]): 34.4%
inhibition at 375 g/ha (Amaranthus retroflexus [6]): 53.7%
inhibition at 93.75 g/ha (Digitaria sanguinalis [7]): 20.4%
inhibition at 1500 g/ha (Echinochloa crus-galli [8]): 89.3%
inhibition at 187.5 g/ha (Amaranthus retroflexus [9]): 30.6%
inhibition at 750 g/ha (Amaranthus retroflexus [10]): 85.1%
inhibition at 93.75 g/ha [11]: 60.4%
inhibition at 45 g/ha (Amaranthus retroflexus [12]): 82.8%
inhibition at 375 g/ha (Digitaria sanguinalis [13]): 0%
inhibition at 93.75 g/ha (Amaranthus retroflexus [14]): 19%
inhibition at 187.5 g/ha (Echinochloa crus-galli [15]): 14.2%
inhibition at 750 g/ha (Echinochloa crus-galli [16]): 89.2%
inhibition at 750 g/ha (Digitaria sanguinalis [17]): 4.2%
inhibition at 750 g/ha (Amaranthus retroflexus [18]): 100%
inhibition at 1500 g/ha (Digitaria sanguinalis [19]): 92.3%
inhibition at 1500 g/ha (Echinochloa crus-galli [20]): 96.5%
inhibition at 93.75 g/ha (Echinochloa crus-galli [21]): 0.2%
inhibition at 22.5 g/ha (Digitaria sanguinalis [22]): 4.9%
inhibition at 1500 g/ha [23]: 100%
inhibition at 93.75 g/ha [24]: 19.6%
inhibition at 750 g/ha (Echinochloa crus-galli [25]): 49.9%
inhibition at 375 g/ha [26]: 100%
inhibition at 45 g/ha [27]: 40.7%
inhibition at 1500 g/ha [28]: 100%
inhibition at 22.5 g/ha (Echinochloa crus-galli [29]): 5.4%
inhibition at 375 g/ha (Echinochloa crus-galli [30]): 23.2%
inhibition at 750 g/ha [31]: 100%
inhibition at 187.5 g/ha [32]: 55.6%
inhibition at 187.5 g/ha [33]: 93.3%
inhibition at 375 g/ha [34]: 95.3%
inhibition at 750 g/ha [35]: 100%
inhibition at 45 g/ha (Digitaria sanguinalis [36]): 17.1%
inhibition at 1500 g/ha (Amaranthus retroflexus [37]): 100%
inhibition at 1500 g/ha (Digitaria sanguinalis [38]): 31.2%
inhibition at 45 g/ha (Echinochloa crus-galli [39]): 7.4%
inhibition at 375 g/ha (Amaranthus retroflexus [40]): 100%
inhibition at 750 g/ha (Digitaria sanguinalis [41]): 67.4%
inhibition at 375 g/ha (Echinochloa crus-galli [42]): 47.4%
inhibition at 22.5 g/ha (Amaranthus retroflexus [43]): 3.4%
inhibition at 1500 g/ha (Amaranthus retroflexus [44]): 100%
inhibition at 187.5 g/ha (Digitaria sanguinalis [45]): 0%
inhibition at 93.75 g/ha (Echinochloa crus-galli [46]): 10%
inhibition at 187.5 g/ha (Digitaria sanguinalis [47]): 26.5%
inhibition at 375 g/ha (Digitaria sanguinalis [48]): 51%
